According to paper PMC8248323 (Clinical Pharmacology in Drug Development, 2021):
Where two headings read alike, the source gives them in different places.

Tests used:
OAT3 = OAT3 (Homo sapiens, UniProt Q8TCC7); assay: In vitro transporter inhibition; assay type: in vitro ADME
BCRP = BCRP (Homo sapiens, UniProt Q9UNQ0); assay: In vitro transporter substrate assessment; assay type: in vitro ADME
OATP1B3 [1] = target: T1, OATP1B3 (Homo sapiens, UniProt Q9NPD5); assay: In vitro transporter substrate assessment; assay type: in vitro ADME
T1 sequence (Q9NPD5 whole entry): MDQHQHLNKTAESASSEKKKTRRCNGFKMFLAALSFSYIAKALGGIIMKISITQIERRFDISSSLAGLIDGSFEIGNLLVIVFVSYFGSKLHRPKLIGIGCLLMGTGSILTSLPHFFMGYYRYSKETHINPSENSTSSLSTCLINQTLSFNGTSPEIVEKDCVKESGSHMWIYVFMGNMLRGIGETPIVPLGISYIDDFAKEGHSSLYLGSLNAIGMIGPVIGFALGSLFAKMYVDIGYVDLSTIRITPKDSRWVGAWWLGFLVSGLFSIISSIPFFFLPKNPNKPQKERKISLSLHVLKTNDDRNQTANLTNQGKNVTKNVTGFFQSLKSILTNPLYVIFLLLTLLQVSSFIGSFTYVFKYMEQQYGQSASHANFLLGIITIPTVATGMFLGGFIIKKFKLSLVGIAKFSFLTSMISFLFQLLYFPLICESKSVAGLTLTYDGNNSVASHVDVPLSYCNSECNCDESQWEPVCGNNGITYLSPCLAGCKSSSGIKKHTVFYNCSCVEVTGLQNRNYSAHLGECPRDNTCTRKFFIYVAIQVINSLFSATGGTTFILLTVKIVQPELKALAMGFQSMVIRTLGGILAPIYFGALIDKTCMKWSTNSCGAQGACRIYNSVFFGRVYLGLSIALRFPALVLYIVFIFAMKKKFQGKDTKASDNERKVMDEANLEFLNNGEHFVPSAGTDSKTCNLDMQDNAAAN

[2] = both phase 3 studies; cited from earlier work
CYP2C9 = CYP2C9 (Homo sapiens, UniProt P11712); assay: In vitro CYP inhibition; assay type: in vitro ADME
CYP2C9, sequence (P11712 whole entry): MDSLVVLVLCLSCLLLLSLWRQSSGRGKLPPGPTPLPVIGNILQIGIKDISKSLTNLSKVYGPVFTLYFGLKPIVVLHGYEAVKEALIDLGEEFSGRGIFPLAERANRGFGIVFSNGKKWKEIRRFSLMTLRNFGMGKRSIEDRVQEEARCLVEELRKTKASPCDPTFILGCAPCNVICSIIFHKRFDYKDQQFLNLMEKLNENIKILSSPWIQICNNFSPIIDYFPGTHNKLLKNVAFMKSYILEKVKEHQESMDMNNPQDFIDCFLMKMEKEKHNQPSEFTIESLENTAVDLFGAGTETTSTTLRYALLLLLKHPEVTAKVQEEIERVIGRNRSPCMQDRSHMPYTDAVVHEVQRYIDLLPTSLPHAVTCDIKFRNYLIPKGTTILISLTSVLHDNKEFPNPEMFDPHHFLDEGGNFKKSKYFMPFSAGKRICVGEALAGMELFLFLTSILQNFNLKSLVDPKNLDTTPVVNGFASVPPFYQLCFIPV

CYP2B6 [3] = assay type: in vitro ADME; conditions: in vitro
CYP2E1 = CYP2E1 (Homo sapiens, UniProt P05181); assay: In vitro CYP inhibition; assay type: in vitro ADME
CYP2B6 [4] = target: CYP2B6 (Homo sapiens, UniProt P20813); assay type: in vitro ADME; conditions: in vitro
[5] = Phase 1 DDI study 004 part A: lemborexant plasma PK with/without rifampin; assay type: in vivo, human
CYP2C19 = CYP2C19 (Homo sapiens, UniProt P33261); assay: In vitro CYP inhibition; assay type: in vitro ADME
CYP2C8 = CYP2C8 (Homo sapiens, UniProt P10632); assay: In vitro CYP inhibition; assay type: in vitro ADME
OATP1B1 [6] = target: T2, OATP1B1 (Homo sapiens, UniProt Q9Y6L6); assay: In vitro transporter inhibition; assay type: in vitro ADME
T2 sequence (Q9Y6L6 whole entry): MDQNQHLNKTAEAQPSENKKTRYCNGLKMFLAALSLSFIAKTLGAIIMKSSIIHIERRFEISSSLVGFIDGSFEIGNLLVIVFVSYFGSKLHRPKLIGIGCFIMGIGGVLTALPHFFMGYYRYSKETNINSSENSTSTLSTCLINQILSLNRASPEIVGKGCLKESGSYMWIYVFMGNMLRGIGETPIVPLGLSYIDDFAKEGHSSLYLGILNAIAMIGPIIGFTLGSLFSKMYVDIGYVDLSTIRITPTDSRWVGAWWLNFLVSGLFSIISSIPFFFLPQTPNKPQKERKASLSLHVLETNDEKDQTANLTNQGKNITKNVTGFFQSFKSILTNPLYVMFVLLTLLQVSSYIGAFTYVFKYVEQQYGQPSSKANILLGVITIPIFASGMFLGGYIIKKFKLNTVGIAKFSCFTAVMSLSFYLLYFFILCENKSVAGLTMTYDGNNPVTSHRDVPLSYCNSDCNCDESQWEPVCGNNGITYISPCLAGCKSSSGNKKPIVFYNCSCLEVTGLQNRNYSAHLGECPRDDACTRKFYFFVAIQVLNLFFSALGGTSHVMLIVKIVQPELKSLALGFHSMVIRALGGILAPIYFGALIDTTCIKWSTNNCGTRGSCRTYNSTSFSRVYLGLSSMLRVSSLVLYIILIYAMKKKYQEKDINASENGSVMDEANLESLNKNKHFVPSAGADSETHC

CYP3A [7] = assay type: in vitro ADME; conditions: in vitro
MATE1 = MATE1 (Homo sapiens, UniProt Q96FL8); assay: In vitro transporter inhibition; assay type: in vitro ADME
[8] = Phase 1 DDI study 004 part A: lemborexant plasma PK with/without itraconazole; assay type: in vivo, human
[9] = target: breast cancer resistance protein (Homo sapiens, UniProt Q9UNQ0); assay: In vitro transporter inhibition; assay type: in vitro ADME
OATP1B1 [10] = target: T2, OATP1B1; assay: In vitro transporter substrate assessment; assay type: in vitro ADME
OCT1 = OCT1 (Homo sapiens, UniProt O15245); assay: In vitro transporter inhibition; assay type: in vitro ADME
[11] = assay type: in vivo, human; conditions: for estimated lemborexant exposure: population PK model
P‐gp [12] = target: T3, P‐gp (Homo sapiens, UniProt P08183); assay: In vitro transporter substrate assessment; assay type: in vitro ADME
T3 sequence (P08183 whole entry): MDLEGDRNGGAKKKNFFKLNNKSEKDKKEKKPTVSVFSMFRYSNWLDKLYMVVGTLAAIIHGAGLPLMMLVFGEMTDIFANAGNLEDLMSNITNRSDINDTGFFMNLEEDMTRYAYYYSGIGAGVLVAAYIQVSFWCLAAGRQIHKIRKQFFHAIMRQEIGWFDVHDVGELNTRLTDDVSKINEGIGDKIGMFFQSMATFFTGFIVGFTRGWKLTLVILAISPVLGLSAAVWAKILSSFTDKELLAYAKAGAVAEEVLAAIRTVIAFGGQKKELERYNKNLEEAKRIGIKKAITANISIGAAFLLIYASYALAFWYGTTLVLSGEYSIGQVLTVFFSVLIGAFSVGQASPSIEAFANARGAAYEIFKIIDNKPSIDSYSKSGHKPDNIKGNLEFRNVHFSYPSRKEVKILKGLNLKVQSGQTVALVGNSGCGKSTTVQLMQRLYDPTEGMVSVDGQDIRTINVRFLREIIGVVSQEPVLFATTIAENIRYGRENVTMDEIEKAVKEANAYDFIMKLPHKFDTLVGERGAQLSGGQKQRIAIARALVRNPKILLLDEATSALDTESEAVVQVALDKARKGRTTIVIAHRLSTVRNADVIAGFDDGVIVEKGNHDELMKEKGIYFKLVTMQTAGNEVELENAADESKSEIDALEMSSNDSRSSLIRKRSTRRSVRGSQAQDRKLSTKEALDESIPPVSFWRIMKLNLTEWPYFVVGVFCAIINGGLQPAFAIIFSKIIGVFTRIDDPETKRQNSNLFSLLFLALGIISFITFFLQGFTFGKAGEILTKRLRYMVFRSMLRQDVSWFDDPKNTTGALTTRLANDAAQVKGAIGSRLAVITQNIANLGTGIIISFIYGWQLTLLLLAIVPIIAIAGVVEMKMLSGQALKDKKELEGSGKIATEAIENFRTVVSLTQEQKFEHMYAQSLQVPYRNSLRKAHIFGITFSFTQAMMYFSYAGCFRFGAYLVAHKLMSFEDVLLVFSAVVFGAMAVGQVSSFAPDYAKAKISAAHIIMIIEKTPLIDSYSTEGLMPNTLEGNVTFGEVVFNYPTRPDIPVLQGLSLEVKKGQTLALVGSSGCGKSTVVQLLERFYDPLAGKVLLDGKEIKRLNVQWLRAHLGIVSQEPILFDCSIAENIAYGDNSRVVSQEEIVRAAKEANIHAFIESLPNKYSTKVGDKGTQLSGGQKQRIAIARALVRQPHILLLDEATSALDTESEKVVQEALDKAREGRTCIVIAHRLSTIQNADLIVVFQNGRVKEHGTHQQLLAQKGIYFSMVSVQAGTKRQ

P‐gp [13] = target: T3, P‐gp; assay: In vitro transporter inhibition; assay type: in vitro ADME
MATE2‐K = MATE2‐K (Homo sapiens, UniProt Q86VL8); assay: In vitro transporter inhibition; assay type: in vitro ADME
MATE2‐K, sequence (Q86VL8 1-566 isoform Q86VL8-3): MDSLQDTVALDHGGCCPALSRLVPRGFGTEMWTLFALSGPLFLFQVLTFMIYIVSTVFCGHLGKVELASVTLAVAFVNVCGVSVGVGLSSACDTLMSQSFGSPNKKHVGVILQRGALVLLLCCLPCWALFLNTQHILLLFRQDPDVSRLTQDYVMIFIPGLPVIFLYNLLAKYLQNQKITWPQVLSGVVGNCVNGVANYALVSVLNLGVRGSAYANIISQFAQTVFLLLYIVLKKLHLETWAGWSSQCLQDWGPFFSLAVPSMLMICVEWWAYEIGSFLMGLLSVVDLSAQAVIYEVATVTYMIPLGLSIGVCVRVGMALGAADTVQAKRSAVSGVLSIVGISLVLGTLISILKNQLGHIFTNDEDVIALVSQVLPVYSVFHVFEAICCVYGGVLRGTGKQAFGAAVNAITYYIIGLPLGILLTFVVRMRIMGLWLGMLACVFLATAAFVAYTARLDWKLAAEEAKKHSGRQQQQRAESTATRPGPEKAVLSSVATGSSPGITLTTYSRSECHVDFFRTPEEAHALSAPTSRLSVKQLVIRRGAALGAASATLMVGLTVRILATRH

OAT1 = OAT1 (Homo sapiens, UniProt Q4U2R8); assay: In vitro transporter inhibition; assay type: in vitro ADME
bile salt export pump = bile salt export pump (Homo sapiens, UniProt O95342); assay: In vitro transporter inhibition; assay type: in vitro ADME
bile salt export pump, sequence (O95342 whole entry): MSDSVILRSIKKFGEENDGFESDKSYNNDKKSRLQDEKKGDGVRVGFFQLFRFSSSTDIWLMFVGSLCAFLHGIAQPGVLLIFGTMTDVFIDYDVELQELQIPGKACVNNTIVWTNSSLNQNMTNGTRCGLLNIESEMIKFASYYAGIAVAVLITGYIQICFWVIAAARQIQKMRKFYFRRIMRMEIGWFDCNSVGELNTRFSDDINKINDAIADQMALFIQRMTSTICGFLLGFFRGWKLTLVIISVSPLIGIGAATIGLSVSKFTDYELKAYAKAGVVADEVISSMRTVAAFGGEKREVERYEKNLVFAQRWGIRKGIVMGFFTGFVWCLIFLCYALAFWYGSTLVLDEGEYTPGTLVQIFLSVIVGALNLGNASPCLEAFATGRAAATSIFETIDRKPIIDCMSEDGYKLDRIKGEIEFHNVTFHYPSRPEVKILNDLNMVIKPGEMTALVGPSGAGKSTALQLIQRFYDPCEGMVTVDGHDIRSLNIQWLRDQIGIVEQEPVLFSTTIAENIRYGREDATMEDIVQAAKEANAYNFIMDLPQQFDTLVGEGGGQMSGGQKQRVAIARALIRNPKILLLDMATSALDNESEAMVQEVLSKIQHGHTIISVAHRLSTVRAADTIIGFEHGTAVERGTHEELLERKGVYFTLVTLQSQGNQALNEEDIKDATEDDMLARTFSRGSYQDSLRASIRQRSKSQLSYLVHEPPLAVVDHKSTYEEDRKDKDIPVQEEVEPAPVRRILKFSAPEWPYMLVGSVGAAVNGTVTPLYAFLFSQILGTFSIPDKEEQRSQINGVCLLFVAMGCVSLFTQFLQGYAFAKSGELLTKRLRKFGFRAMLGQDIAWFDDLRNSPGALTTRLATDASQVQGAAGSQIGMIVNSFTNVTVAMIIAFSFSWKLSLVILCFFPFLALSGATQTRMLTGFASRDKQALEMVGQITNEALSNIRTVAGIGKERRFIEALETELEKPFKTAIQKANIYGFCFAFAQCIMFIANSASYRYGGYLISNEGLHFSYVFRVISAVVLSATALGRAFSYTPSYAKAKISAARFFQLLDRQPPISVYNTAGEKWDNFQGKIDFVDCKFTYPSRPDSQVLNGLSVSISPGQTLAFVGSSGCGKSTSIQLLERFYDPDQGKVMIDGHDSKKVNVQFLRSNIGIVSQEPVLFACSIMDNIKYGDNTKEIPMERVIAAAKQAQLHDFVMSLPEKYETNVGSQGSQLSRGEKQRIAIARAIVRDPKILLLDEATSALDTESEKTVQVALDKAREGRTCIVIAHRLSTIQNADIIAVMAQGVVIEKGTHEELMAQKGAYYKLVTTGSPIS

CYP3A [14] = assay type: in vitro ADME; conditions: in vitro metabolism studies; unpublished data
CYP3A [15] = assay: in vitro; assay type: in vitro ADME
[16] = Phase 1 DDI study 012: lemborexant plasma PK with/without fluconazole; assay type: in vivo, human; conditions: for AUC: human, plasma
[17] = Safety assessments in phase 1 DDI studies 004 and 012; assay type: in vivo, human
Outline: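 Two open-label single-site phase 1 studies in healthy adults, morning dosing. Test compound 10 mg was given alone and with a strong CYP3A inhibitor (200 mg) or inducer (600 mg) daily for 20 days, or with a moderate CYP3A inhibitor (400 mg, then 200 mg daily). It was also given daily for 13 days around CYP3A/CYP2B6 probe substrates. All treatment-emergent and serious AEs were recorded, with serum chemistry, hematology and urinalysis.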

OATP1B3 [18] = target: T1, OATP1B3; assay: In vitro transporter inhibition; assay type: in vitro ADME
[19] = lemborexant + rifampin / lemborexant alone
[20] = coadministration with itraconazole
[21] = lemborexant + itraconazole / lemborexant alone
[22] = coadministration with fluconazole
[23] = lemborexant + fluconazole / lemborexant alone
[24] = rifampin cohort, N = 15, lemborexant alone days 1‐14, with rifampin days 22‐35

Structure (SMILES): Cc1ncc(OC[C@@]2(c3cccc(F)c3)C[C@H]2C(=O)Nc2ccc(F)cn2)c(C)n1 [Lemborexant, (1R,2S)‐2‐{[(2,4‐dimethylpyrimidin‐5‐yl)oxy]methyl}‐2‐(3‐fluorophenyl)‐N‐(5‐fluoropyridin‐2‐yl)cyclopropanecarboxamide]
- inhibition of OAT3 (OAT3): do not inhibit
- substrate of BCRP (BCRP): neither lemborexant nor M10 was a substrate
- substrate of OATP1B3 (OATP1B3 [1]): neither lemborexant nor M10 was a substrate
- tolerability [2]: well tolerated
- inhibition of CYP2C9 (CYP2C9): do not inhibit
- induction of CYP2B6 (CYP2B6 [3]): have the potential to induce
- inhibition of CYP2E1 (CYP2E1): do not inhibit
- inhibition of CYP2B6 (CYP2B6 [4]): do not inhibit
- decrease in lemborexant AUC0‐inf ([5]; coadministration with rifampin): > 90%
- decrease in lemborexant Cmax ([5]; coadministration with rifampin): > 90%
- half-life ([5]; human, plasma, 10 mg): 45.6 h
- AUC ([5]; human, plasma, 10 mg, AUC0‐inf, Geometric LSM, lemborexant 10 mg alone, n = 15, rifampin cohort): 389 ng·h/mL
- AUC ([5]; human, plasma, 10 mg, AUC0‐inf, Mean (SD), lemborexant 10 mg alone, rifampin cohort): 428 ng·h/mL
- AUC ([5]; human, plasma, 10 mg, AUC0‐t, Mean (SD), lemborexant 10 mg alone, rifampin cohort): 409 ng·h/mL
- Cmax ([5]; human, plasma, 10 mg, Geometric LSM, lemborexant 10 mg alone, n = 15, rifampin cohort): 55.5 ng/mL
- Cmax ([5]; human, plasma, 10 mg, Mean (SD), lemborexant 10 mg alone, rifampin cohort): 58.9 ng/mL
- AUC ([5]; human, plasma, AUC0‐inf, Geometric LSM, lemborexant 10 mg + rifampin 600 mg, n = 9): 13.4 ng·h/mL
- AUC ([5]; human, plasma, AUC0‐inf, Mean (SD), lemborexant 10 mg + rifampin 600 mg): 15.8 ng·h/mL
- AUC ([5]; human, plasma, AUC0‐t, Geometric LSM, lemborexant 10 mg + rifampin 600 mg once daily, n = 15): 12.3 ng·h/mL
- AUC ([5]; human, plasma, AUC0‐t, Mean (SD), lemborexant 10 mg + rifampin 600 mg): 13.5 ng·h/mL
- Cmax ([5]; human, plasma, Geometric LSM, lemborexant 10 mg + rifampin 600 mg, n = 15): 4.7 ng/mL
- Cmax ([5]; human, plasma, Mean (SD), lemborexant 10 mg + rifampin 600 mg): 5.3 ng/mL
- AUC0‐inf, Geometric Mean Ratio (90%CI) [5, 19]: 0.034 (0.026‐0.045)
- AUC0‐t, Geometric Mean Ratio (90%CI) [5, 19]: 0.033 (0.027‐0.040)
- Cmax, Geometric Mean Ratio (90%CI) [5, 19]: 0.085 (0.067‐0.107)
- inhibition of CYP2C19 (CYP2C19): do not inhibit
- inhibition of CYP2C8 (CYP2C8): do not inhibit
- inhibition of OATP1B1 (OATP1B1 [6]): do not inhibit
- induction of CYP3A (CYP3A [7]): have the potential to induce
- inhibition of MATE1 (MATE1): do not inhibit
- increase in lemborexant AUC0–inf [8, 20]: 3.7 fold
- increase in lemborexant Cmax [8, 20]: 1.4 fold
- half-life ([8]; human, plasma, 10 mg): 54.4 h
- AUC ([8]; human, plasma, 10 mg, AUC0‐inf, Geometric LSM, lemborexant 10 mg alone, n = 15, itraconazole cohort): 433 ng·h/mL
- AUC ([8]; human, plasma, 10 mg, AUC0‐inf, Mean (SD), lemborexant 10 mg alone, itraconazole cohort): 464 ng·h/mL
- AUC ([8]; human, plasma, 10 mg, AUC0‐t, Mean (SD), lemborexant 10 mg alone, itraconazole cohort): 437 ng·h/mL
- AUC ([8]; human, plasma, AUC0‐inf, Geometric LSM, lemborexant 10 mg + itraconazole 200 mg, n = 11): 1600 ng·h/mL
- AUC ([8]; human, plasma, AUC0‐inf, Mean (SD), lemborexant 10 mg + itraconazole 200 mg): 1640 ng·h/mL
- AUC ([8]; human, plasma, AUC0‐t, Geometric LSM, lemborexant 10 mg + itraconazole 200 mg once daily, n = 14): 1480 ng·h/mL
- AUC ([8]; human, plasma, AUC0‐t, Mean (SD), lemborexant 10 mg + itraconazole 200 mg): 1540 ng·h/mL
- Cmax ([8]; human, plasma, Cmax, Mean (SD), lemborexant 10 mg + itraconazole 200 mg): 75 ng/mL
- AUC0‐inf, Geometric Mean Ratio (90%CI) [8, 21]: 3.702 (3.183‐4.306)
- AUC0‐t, Geometric Mean Ratio (90%CI) [8, 21]: 3.605 (3.122‐4.162)
- Cmax, Geometric Mean Ratio (90%CI) [8, 21]: 1.360 (1.181‐1.567)
- inhibition of breast cancer resistance protein [9]: do not inhibit
- substrate of OATP1B1 (OATP1B1 [10]): neither lemborexant nor M10 was a substrate
- inhibition of OCT1 (OCT1): do not inhibit
- higher exposure with weak CYP3A inhibitors ([11]; average, with versus without weak CYP3A inhibitors): 30%
- estimated lemborexant exposure ([11]; subjects coadministered weak CYP3A inhibitors, n = 15, studies 303 and 304): 420 ng·h/mL
- estimated lemborexant exposure ([11]; subjects not coadministered weak CYP3A inhibitors, n = 257, studies 303 and 304): 330 ng·h/mL
- degree of CYP3A inhibition (exposure ratio) ([11]; with versus without weak CYP3A inhibitors): 1.3 fold
- substrate of P‐gp (P‐gp [12]): potential poor substrate
- inhibition of P‐gp (P‐gp [13]): do not inhibit
- inhibition of MATE2‐K (MATE2‐K): do not inhibit
- inhibition of OAT1 (OAT1): do not inhibit
- inhibition of bile salt export pump (bile salt export pump): do not inhibit
- metabolic pathway (CYP3A [14]): predominantly metabolized by the cytochrome P450 3A (CYP3A) pathway
- KI (inactivation) (CYP3A [15]): 25.2 µM
- inhibition at 30 μmol/L (CYP3A [15]): 61.5%
- kinact (CYP3A [15]): 0.000838 s⁻¹
- increase in lemborexant AUC0–inf [16, 22]: ~4 fold
- increase in lemborexant Cmax [16, 22]: 1.6 fold
- AUC ([16]; AUC0‐inf, Geometric LSM, lemborexant 10 mg + fluconazole 200 mg, n = 12): 1560 ng·h/mL
- AUC ([16]; AUC0‐inf, Mean (SD), lemborexant 10 mg + fluconazole 200 mg): 1540 ng·h/mL
- AUC ([16]; AUC0‐t, Geometric LSM, lemborexant 10 mg + fluconazole 200 mg once daily, n = 14): 1330 ng·h/mL
- AUC ([16]; AUC0‐t, Mean (SD), lemborexant 10 mg + fluconazole 200 mg): 1360 ng·h/mL
- AUC0‐inf, Geometric Mean Ratio (90%CI) [16, 23]: 4.175 (3.828‐4.553)
- AUC0‐t, Geometric Mean Ratio (90%CI) [16, 23]: 3.759 (3.486‐4.053)
- Cmax, Geometric Mean Ratio (90%CI) [16, 23]: 1.622 (1.336‐1.969)
- subjects who experienced sleep paralysis ([17]; across the phase 1 studies): 4 subjects
- time of sleep paralysis after lemborexant dosing ([17]; all cases): ≤ 1 h
- severity of sleep paralysis ([17]; all cases, resolved, no discontinuation): mild
- changes in laboratory values, vital signs, electrocardiograms, or physical examination findings ([17]; phase 1 DDI studies): no clinically important changes
- tolerability ([17]; phase 1 studies): generally well tolerated
- AEs [17, 24]: 4 (26.7) n (%)
- AEs leading to study discontinuation [17, 24]: 0 n (%)
- AEs, Mild [17, 24]: 4 (26.7) n (%)
- AEs, Moderate [17, 24]: 0 n (%)
- AEs, Severe [17, 24]: 0 n (%)
- Death [17, 24]: 0 n (%)
- SAEs [17, 24]: 0 n (%)
- Treatment‐related AEs [17, 24]: 2 (13.3) n (%)
- inhibition of OATP1B3 (OATP1B3 [18]): do not inhibit
